In ChEMBL document CHEMBL2417469, “Synthesis of novel analogs of 2-pyrazoline obtained from [(7-chloroquinolin-4-yl)amino]chalcones and hydrazine as potential antitumor and antimalarial agents” (Eur J Med Chem, 2013):

Tests used:
Format in all cases: functional
LOX IMVI = experiment: Cytotoxicity against human LOXIMVI cells after 48 hrs by SRB assay
In short: (§1)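 NCI 60-cell-line screen. Cells preincubated 24 h at 37 °C, 5% CO2; time-zero plates TCA-fixed. Compounds dissolved in DMSO and tested at five concentrations (100, 10, 1.0, 0.1, 0.01 µM) for 48 h continuous exposure. Adherent cells fixed with cold TCA (10% final), then SRB stained; absorbance at 515 nm. GI50, TGI and LC50 calculated from growth relative to time-zero and untreated controls.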

U-251 = experiment: Cytotoxicity against human U251 cells after 48 hrs by SRB assay; settings: U-251, 48 h; for CC50: read-out: LC50 (the source's name)
In short: (§2)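 NCI 60-cell screen. Cells grew 24 h (37 °C, 5% CO2) before compound was added. Compounds were in DMSO and diluted in medium with gentamicin, then tested at five levels (100, 10, 1.0, 0.1, 0.01 µM) with 48 h continuous exposure. Adherent cells were fixed with TCA (10% final) and stained with 0.4% SRB, absorbance read at 515 nm. A time-zero plate was included. LC50 is the concentration giving 50% loss of protein relative to time zero.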

786-0 = experiment: Cytotoxicity against human 786-0 cells after 48 hrs by SRB assay; settings: 786-0, 48 h; in short: as §1
KM12 = experiment: Cytotoxicity against human KM12 cells after 48 hrs by SRB assay; settings: KM12, 48 h; in short: as §1
Malme-3M = experiment: Cytotoxicity against human MALME-3M cells after 48 hrs by SRB assay; in short: as §1
SF-295 = experiment: Cytotoxicity against human SF295 cells after 48 hrs by SRB assay; settings: SF-295, 48 h; in short: as §1
PC-3 = experiment: Cytotoxicity against human PC3 cells after 48 hrs by SRB assay; settings: PC-3, 48 h; in short: as §1
HCT-15 = experiment: Cytotoxicity against human HCT15 cells after 48 hrs by SRB assay; settings: HCT-15, 48 h; in short: as §1
HT-29 = experiment: Cytotoxicity against human HT-29 cells after 48 hrs by SRB assay; settings: HT-29, 48 h; in short: as §1
OVCAR-8 = experiment: Cytotoxicity against human OVCAR8 cells after 48 hrs by SRB assay; settings: OVCAR-8, 48 h; in short: as §1
SK-OV-3 = experiment: Cytotoxicity against human SKOV3 cells after 48 hrs by SRB assay; settings: SK-OV-3, 48 h; in short: as §1
SK-MEL-28 = experiment: Cytotoxicity against human SK-MEL-28 cells after 48 hrs by SRB assay; settings: SK-MEL-28, 48 h; for CC50: read-out: LC50 (the source's name); in short: as §1
SK-MEL-5 = experiment: Cytotoxicity against human SK-MEL-5 cells after 48 hrs by SRB assay; settings: SK-MEL-5, 48 h; in short: as §1
BT-549 = experiment: Cytotoxicity against human BT549 cells after 48 hrs by SRB assay; settings: BT-549, 48 h; in short: as §1
A498 = experiment: Cytotoxicity against human A498 cells after 48 hrs by SRB assay; settings: A498, 48 h; for CC50: read-out: LC50 (the source's name); in short: as §1
SR = experiment: Cytotoxicity against human SR cells after 48 hrs by SRB assay; in short: as §2
IGROV-1 = experiment: Cytotoxicity against human IGROV1 cells after 48 hrs by SRB assay; settings: IGROV-1, 48 h; in short: as §1
MOLT-4 = experiment: Cytotoxicity against human MOLT4 cells after 48 hrs by SRB assay; settings: MOLT-4, 48 h; in short: as §1
CAKI-1 = experiment: Cytotoxicity against human Caki1 cells after 48 hrs by SRB assay; settings: CAKI-1, 48 h; in short: as §1
COLO 205 = experiment: Cytotoxicity against human COLO205 cells after 48 hrs by SRB assay; settings: COLO 205, 48 h; in short: as §1
NCI/ADR-RES = experiment: Cytotoxicity against human NCI/ADR-RES cells after 48 hrs by SRB assay; settings: for CC50: read-out: LC50 (the source's name); in short: as §1
M14 = experiment: Cytotoxicity against human M14 cells after 48 hrs by SRB assay; settings: M14, 48 h; for CC50: read-out: LC50 (the source's name); in short: as §1
MDA-MB-468 = experiment: Cytotoxicity against human MDA-MB-468 cells after 48 hrs by SRB assay; settings: MDA-MB-468, 48 h; in short: as §1
HCT-116 = experiment: Cytotoxicity against human HCT116 cells after 48 hrs by SRB assay; settings: HCT-116, 48 h; in short: as §1

Molecule COc1ccc(C2CC(c3ccc(Nc4ccnc5cc(Cl)ccc45)cc3)=NN2C=O)cc1 (configuration not stated) has a GI50 (LOX IMVI) of 2320 nM, an LC50 (LOX IMVI) of over 100 µM and a GI50 (U-251) of 1500 nM. It also gave a CC50 (U-251) of over 100 µM, a GI50 (786-0) of 32 µM and an LC50 (786-0) of over 100 µM. It also gave a GI50 (KM12) of 16.5 µM, an LC50 (concentration killing 50% of cells) (KM12) of over 100 µM and an LC50 (Malme-3M) of over 100 µM. The GI50 (SF-295) was 24.8 µM, the LC50 (SF-295) was over 100 µM and the GI50 (PC-3) was 9.43 µM. The LC50 (PC-3) was over 100 µM, the GI50 (HCT-15) was 2970 nM and the LC50 (concentration killing 50% of cells relative to time zero) (HCT-15) was over 100 µM. For the same molecule, the GI50 (HT-29) was 3.81 µM, the LC50 (HT-29) was over 100 µM and the GI50 (OVCAR-8) was 69.8 µM. For the same molecule, the LC50 (50% net cell kill) (OVCAR-8) was over 100 µM, the GI50 (SK-OV-3) was over 100 µM and the LC50 (concentration killing 50% of cells) (SK-OV-3) was over 100 µM. The GI50 (SK-MEL-28) was 20.9 µM, the CC50 (SK-MEL-28) was over 100 µM and the GI50 (SK-MEL-5) was 620 nM. It also gave an LC50 (concentration killing 50% of cells present at time zero) (SK-MEL-5) of over 100 µM, a GI50 (BT-549) of 10900 nM and an LC50 (50% net cell kill vs time zero) (BT-549) of over 100 µM. It also gave a GI50 (A498) of over 100 µM, a CC50 (A498) of over 100 µM and a GI50 (SR) of 2830 nM. For the same molecule, the LC50 (SR) was over 100 µM, the GI50 (IGROV-1) was 43.1 µM and the LC50 (concentration killing 50% of cells relative to time zero) (IGROV-1) was over 100 µM. The GI50 (MOLT-4) was 2.54 µM, the LC50 (MOLT-4) was over 100 µM and the GI50 (CAKI-1) was over 100 µM. It also gave an LC50 (CAKI-1) of over 100 µM, a GI50 (COLO 205) of 3.56 µM and an LC50 (COLO 205) of over 100 µM. It also gave a GI50 (NCI/ADR-RES) of 7.04 µM, a CC50 (NCI/ADR-RES) of over 100 µM and a GI50 (M14) of 7.67 µM. For the same molecule, the CC50 (M14) was over 100 µM, the GI50 (MDA-MB-468) was 1000 nM and the LC50 (MDA-MB-468) was over 100 µM. The GI50 (HCT-116) was 9.97 µM and the LC50 (HCT-116) was over 100 µM.

For COc1cc(C2CC(c3ccc(Nc4ccnc5cc(Cl)ccc45)cc3)=NN2C=O)cc(OC)c1OC (configuration not stated), the GI50 (LOX IMVI) was 1890 nM, the LC50 (LOX IMVI) was 7.83 µM and the GI50 (U-251) was 2060 nM. The CC50 (U-251) was 19.4 µM, the GI50 (786-0) was 2.31 µM and the LC50 (786-0) was 9.93 µM. For the same molecule, the GI50 (KM12) was 5.87 µM, the LC50 (concentration killing 50% of cells) (KM12) was over 100 µM and the GI50 (Malme-3M) was 3.2 µM. It also gave an LC50 (Malme-3M) of over 100 µM, a GI50 (SF-295) of 5.63 µM and an LC50 (SF-295) of over 100 µM. The GI50 (PC-3) was 11.7 µM, the LC50 (PC-3) was over 100 µM and the GI50 (HCT-15) was 3560 nM. For the same molecule, the LC50 (concentration killing 50% of cells relative to time zero) (HCT-15) was over 100 µM, the GI50 (HT-29) was 2.83 µM and the LC50 (HT-29) was over 100 µM. For the same molecule, the GI50 (OVCAR-8) was 9.98 µM, the LC50 (50% net cell kill) (OVCAR-8) was over 100 µM and the GI50 (SK-OV-3) was 3.36 µM. It also gave an LC50 (concentration killing 50% of cells) (SK-OV-3) of 55.8 µM, a GI50 (SK-MEL-28) of 2.22 µM and a CC50 (SK-MEL-28) of 14 µM. For the same molecule, the GI50 (SK-MEL-5) was 1980 nM, the LC50 (concentration killing 50% of cells present at time zero) (SK-MEL-5) was 35.5 µM and the GI50 (BT-549) was 1910 nM. It also gave an LC50 (50% net cell kill vs time zero) (BT-549) of 8.23 µM, a GI50 (A498) of 15.3 µM and a CC50 (A498) of over 100 µM. The GI50 (SR) was 2580 nM, the LC50 (SR) was over 100 µM and the GI50 (IGROV-1) was 22.3 µM. It also gave an LC50 (concentration killing 50% of cells relative to time zero) (IGROV-1) of over 100 µM, a GI50 (MOLT-4) of 3.36 µM and an LC50 (MOLT-4) of over 100 µM. It also gave a GI50 (CAKI-1) of 5.47 µM, an LC50 (CAKI-1) of over 100 µM and a GI50 (COLO 205) of 3.73 µM. For the same molecule, the LC50 (COLO 205) was over 100 µM, the GI50 (NCI/ADR-RES) was 7.88 µM and the CC50 (NCI/ADR-RES) was over 100 µM. For the same molecule, the GI50 (M14) was 3.75 µM, the CC50 (M14) was 48.3 µM and the GI50 (MDA-MB-468) was 1830 nM. The LC50 (MDA-MB-468) was 40.9 µM, the GI50 (HCT-116) was 3.21 µM and the LC50 (HCT-116) was over 100 µM.

For Cc1ccc(C2CC(c3ccc(Nc4ccnc5cc(Cl)ccc45)cc3)=NN2C=O)cc1 (configuration not stated), the GI50 (LOX IMVI) was 4110 nM, the LC50 (LOX IMVI) was over 100 µM and the GI50 (U-251) was over 100000 nM. The CC50 (U-251) was over 100 µM, the GI50 (786-0) was 50.9 µM and the LC50 (786-0) was over 100 µM. The GI50 (KM12) was 6.64 µM, the LC50 (concentration killing 50% of cells) (KM12) was over 100 µM and the GI50 (Malme-3M) was over 100 µM. The LC50 (Malme-3M) was over 100 µM, the GI50 (SF-295) was 4 µM and the LC50 (SF-295) was over 100 µM. The GI50 (PC-3) was 4.61 µM, the LC50 (PC-3) was over 100 µM and the GI50 (HCT-15) was 2780 nM. It also gave an LC50 (concentration killing 50% of cells relative to time zero) (HCT-15) of over 100 µM, a GI50 (HT-29) of 6.09 µM and an LC50 (HT-29) of over 100 µM. It also gave a GI50 (OVCAR-8) of over 100 µM, an LC50 (50% net cell kill) (OVCAR-8) of over 100 µM and a GI50 (SK-OV-3) of over 100 µM. It also gave an LC50 (concentration killing 50% of cells) (SK-OV-3) of over 100 µM, a GI50 (SK-MEL-28) of over 100 µM and a CC50 (SK-MEL-28) of over 100 µM. For the same molecule, the GI50 (SK-MEL-5) was 1740 nM, the LC50 (concentration killing 50% of cells present at time zero) (SK-MEL-5) was over 100 µM and the GI50 (BT-549) was 1650 nM. For the same molecule, the LC50 (50% net cell kill vs time zero) (BT-549) was over 100 µM, the CC50 (A498) was over 100 µM and the GI50 (SR) was 3180 nM. It also gave an LC50 (SR) of over 100 µM, a GI50 (IGROV-1) of 26.6 µM and an LC50 (concentration killing 50% of cells relative to time zero) (IGROV-1) of over 100 µM. The GI50 (MOLT-4) was 5.13 µM, the LC50 (MOLT-4) was over 100 µM and the GI50 (CAKI-1) was over 100 µM. For the same molecule, the LC50 (CAKI-1) was over 100 µM, the GI50 (COLO 205) was 4.59 µM and the LC50 (COLO 205) was over 100 µM. The GI50 (NCI/ADR-RES) was 5.22 µM, the CC50 (NCI/ADR-RES) was over 100 µM and the GI50 (M14) was 6.88 µM. It also gave a CC50 (M14) of over 100 µM, a GI50 (MDA-MB-468) of 1510 nM and an LC50 (MDA-MB-468) of over 100 µM. For the same molecule, the GI50 (HCT-116) was 25.2 µM and the LC50 (HCT-116) was over 100 µM.
